In publication PMC5909973 (ChemMedChem, 2017):

Legend:
human FPR2 [1] = target: T1, human FPR2 (Homo sapiens, UniProt P25090); experiment: Ca2+ mobilization; type: cell-based; settings: for Ca+2 mobilization FPR2-HL60 efficacy: normalized to 5 nM WKYMVM = 100%
T1 sequence (P25090 1-351): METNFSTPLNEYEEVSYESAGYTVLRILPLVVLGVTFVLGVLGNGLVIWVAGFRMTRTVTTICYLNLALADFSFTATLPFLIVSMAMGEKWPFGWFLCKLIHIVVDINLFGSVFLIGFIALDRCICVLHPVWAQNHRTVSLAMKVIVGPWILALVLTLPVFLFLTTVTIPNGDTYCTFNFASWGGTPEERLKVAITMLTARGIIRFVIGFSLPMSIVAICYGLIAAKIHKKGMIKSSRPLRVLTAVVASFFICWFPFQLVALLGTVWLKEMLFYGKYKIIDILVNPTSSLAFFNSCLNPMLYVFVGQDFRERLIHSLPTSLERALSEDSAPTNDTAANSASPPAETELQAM
Outline: (§1)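 FPR1- or FPR2-stably transfected HL-60 cells were kept in RPMI 1640 with 10% FCS and G418. Cells were loaded with Fluo-4 AM (1.25 µg/mL final) for 30 min at 37 °C in the dark, then put in HBSS with Ca²⁺/Mg²⁺ at 2×10⁵ cells/well. After test compound addition, fluorescence (ex 485/em 538 nm) was read every 5 s for 240 s at room temperature. Peak change over baseline was normalized to 5 nM fMLF (FPR1) or 5 nM WKYMVM (FPR2). Runs were in triplicate, with EC50 from nonlinear regression of 5–6 points.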

human FPR1 [2] = target: T2, human FPR1 (Homo sapiens, UniProt P21462); experiment: Ca2+ mobilization; type: cell-based; settings: for Ca+2 mobilization FPR1-HL60 efficacy: normalized to 5 nM fMLF = 100%
T2 sequence (P21462 1-350): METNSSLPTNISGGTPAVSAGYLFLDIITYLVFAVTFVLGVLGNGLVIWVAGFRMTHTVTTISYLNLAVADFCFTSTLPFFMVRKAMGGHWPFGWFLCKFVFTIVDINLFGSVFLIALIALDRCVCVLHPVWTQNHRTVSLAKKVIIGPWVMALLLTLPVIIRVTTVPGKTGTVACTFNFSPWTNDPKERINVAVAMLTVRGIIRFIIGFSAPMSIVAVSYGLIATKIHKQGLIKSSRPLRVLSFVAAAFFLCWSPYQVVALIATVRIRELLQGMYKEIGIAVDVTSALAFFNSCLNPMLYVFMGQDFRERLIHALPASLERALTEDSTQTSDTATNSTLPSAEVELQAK
Outline: as §1

human FPR2 [3] = target: T1, human FPR2; type: cell-based; settings: for Ca+2 mobilization FPR2-HL60 max. inhibition: desensitization, pretreatment, then WKYMVM 5 nM
Outline: (§2)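 Fluo-4-loaded transfected HL-60 cells in HBSS⁺ were pretreated with DMSO vehicle or graded test compound concentrations while Ca²⁺ flux was monitored. The same wells were then challenged with 5 nM fMLF (FPR1 cells) or 5 nM WKYMVM (FPR2 cells). The second Ca²⁺ response (ex 485/em 538 nm, every 5 s for 240 s, room temperature) was taken as the measure of desensitization. Each compound was run in triplicate, with dose-response curves fitted by nonlinear regression.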

human FPR1 [4] = target: T2, human FPR1; experiment: Desensitization: inhibition of fMLF-induced Ca2+ mobilization in FPR1-HL60 cells; type: cell-based
Outline: as §2

N9 cells = experiment: MTT cytotoxicity assay in N9 cells; type: cell-based; settings: Mus musculus, N9, 24 h, read-out: MTT EC50
Outline: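 Murine N9 microglia were grown in IMDM with 5% FBS and 2 mM glutamine at 37 °C in 5% CO₂, and seeded at 20,000 cells/well. Next day, test compound was added at 5–6 concentrations (10⁻⁸–10⁻⁴ M) in triplicate, with a DMSO vehicle control. After 24 h, MTT (0.5 mg/mL) was added for 3–4 h at 37 °C. Formazan was dissolved in DMSO/EtOH 1:1 and read at 570 and 630 nm. EC50 came from a nonlinear fit of percent absorbance change against log concentration.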

[5] = tested on: mouse microglial N9 cells; experiment: ROS production in LPS-stimulated N9 cells; type: cell-based; settings: for reduction in cellular ROS level (dose dependence): N9 cells stimulated with LPS, 0.1 and 1 μM; for reduction in ROS production: N9 cells, 24 h co-incubation with LPS, compound 0.1 μM, p<0.05
Outline: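 N9 microglia seeded at 25,000 cells/well; after 3–4 h, LPS 300 ng/mL added alone or with test compound (0.1 or 1 μM), then 24 h at 37 °C. H2DCF-DA (10 μM final) added for 30 min, wells washed 3× in ice-cold PBS, read in saline at ex 480/em 520 nm. Increase over basal fluorescence; mean ± standard error, ≥3 biological replicates; one-way ANOVA with paired two-tailed t-tests, p<0.05.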

[6] = ROS scavenging in cell-free non-enzymatic O2·−-generating system; settings: concentrations up to 20 μM; data not shown
Outline: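 Superoxide generated non-enzymatically from phenazine methosulfate plus NADH in 0.05 M phosphate buffer, pH 7.5, with or without test compound. Detection by NBT reduction to monoformazan, followed at 560 nm and 25 °C on a plate spectrophotometer. The rate of absorbance change was taken as the read-out.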

FPR2 [7] = settings: read-out: Ki value at FPR2; cited from earlier work
FPR2 [8] = settings: cited from earlier work
FPR2 [9] = settings: FPR2 agonist WKYMVm; cited from earlier work
ear edema = settings: cited from earlier work
FPR2 [10] = settings: read-out: FPR2 desensitization IC50; cited from earlier work

Compound	Ca+2 mobilization FPR2-HL60 efficacy (human FPR2 [1])	Ca+2 mobilization FPR1-HL60 efficacy (human FPR1 [2])	Ca+2 mobilization FPR2-HL60 max. inhibition (human FPR2 [3])	EC50 (N9 cells)	reduction in cellular ROS level (dose dependence) [5]	reduction in ROS production [5]	direct ROS scavenging activity [6]	also measured
O=C(Nc1ccc(Br)cc1)N[C@H](Cc1ccc(O)cc1)C(=O)NC1CCCCNC1=O (stereo partly drawn) [(2R)-46, (2R)-2-[3-(4-Bromophenyl)ureido]-3-(4-hydroxyphenyl)-N-(2-oxoazepan-3-yl)propanamide]	140%	110%	100%	> 100000 nM	dose-dependent reduction in cellular ROS level	statistically significant reduction in ROS production	none of the tested compounds demonstrated ROS scavenging activity	EC50 (human FPR2 [1]): 350 ± 120 nM; EC50 (human FPR1 [2]): 820 ± 370 nM; FPR2 desensitization / block of agonist-induced Ca2+ mobilization, in words (human FPR2 [3]; FPR2-HL60 cells, WKYMVM): able to induce desensitization; FPR1 desensitization / inhibition of fMLF-induced Ca2+ mobilization, in words (human FPR1 [4]; FPR1-HL60 cells, fMLF): able to induce FPR1 desensitization; Ca+2 mobilization FPR1-HL60 max. inhibition (human FPR1 [4]; desensitization, pretreatment, then fMLF 5 nM): 85%
N#Cc1ccc(C[C@@H](NC(=O)Nc2ccc(O)cc2)C(=O)NCC2(c3ccccc3)CC2)cc1 [(R)-24, (R)-3-(4-Cyanophenyl)-2-[3-(4-hydroxyphenyl)ureido]-N-[(1-phenylcyclopropyl)methyl]propanamide]	–	–	–	> 100000 nM	–	–	–	–
COc1ccc(NC(=O)N[C@H](Cc2ccc(O)cc2)C(=O)NCC2(c3ccccc3)CC2)cc1 [(R)-25, (R)-3-(4-Hydroxyphenyl)-2-[3-(4-methoxyphenyl)ureido]-N-[(1-phenylcyclopropyl)methyl]propanamide]	90%	55%	75%	> 100000 nM	dose-dependent reduction in cellular ROS level	statistically significant reduction in ROS production	none of the tested compounds demonstrated ROS scavenging activity	–
CCCCOc1ccc(C(=O)NN2C(=O)c3ccccc3NC2c2ccc(O)cc2)cc1 (stereo not drawn) [Compound 6, Quin C7]	–	–	–	–	–	–	–	Ki (FPR2 [7]): 6700 nM; inhibition of Ca2+ flux induced by WKYMVm (FPR2 [8]; FPR2 agonist WKYMVm): inhibited; activation of Ca2+ flux (FPR2 [8]; FPR2 transfected cells): did not activate Ca^2+ flux; inhibition of chemotaxis induced by WKYMVm (FPR2 [9]): inhibited; arachidonic acid-induced ear edema (ear edema): inhibited arachidonic acid-induced ear edema
CCCCOc1ccc(C(=O)NN2C(=O)c3ccccc3NC2c2ccc(OC)cc2)cc1 (stereo not drawn) [Quin C1, reference compound]	–	–	–	–	–	statistically significant reduction in ROS production	–	IC50 (FPR2 [10]): 40 nM
